Measured values as given in ChEMBL document CHEMBL1828581 (J Med Chem, 2011).
Activity calls are given as the source filed them. The rule behind the calls is not given here.

Tests used:
[1] = Dissociation constant, pKa of the compound with basic tertiary amino group by pH titration method; type: physicochemical
Plasmodium falciparum [2] = assay: Antimalarial activity against erythrocyte stages of chloroquine-resistant Plasmodium falciparum K1 infected in human erythrocytes by lactate dehydrogenase assay; type: functional, organism-based
Outline: (§1)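 Asexual blood-stage P. falciparum in continuous culture (modified Trager–Jensen), read out by parasite lactate dehydrogenase. Stocks are 2 mg/mL in DMSO or methanol. […] IC50 comes from nonlinear dose–response fitting.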

[3] = Inhibition of beta-hematin formation assessed as equivalents of drug relative to hematin for 50% inhibition at pH 4.5 by BHIA assay; type: functional
Outline: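 β-Hematin formation mediated by 4.5 M acetate, pH 4.5, in a 96-well plate format. Unconverted hematin is dissolved with 5% (v/v) aqueous pyridine at pH 7.5, which leaves β-hematin undissolved. Result expressed as equivalents of compound relative to hematin at 50% inhibition.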

[4] = Dissociation constant, pKa of the compound with quinoline heteroaromatic N atom by pH titration method; type: physicochemical
Plasmodium falciparum [5] = assay: Resistance index, ratio of IC50 for chloroquine-resistant Plasmodium falciparum K1 to IC50 for chloroquine-sensitive Plasmodium falciparum D10; type: functional
Outline: (§2)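 Resistance index is the IC50 against the resistant strain divided by the IC50 against D10. Both IC50s come from the lactate dehydrogenase growth assay on asexual blood stages, run by the same serial-dilution protocol.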

Plasmodium falciparum [6] = assay: Antimalarial activity against erythrocyte stages of chloroquine-sensitive Plasmodium falciparum D10 infected in human erythrocytes by lactate dehydrogenase assay; type: functional, organism-based; outline: as §1
CHO = assay: Cytotoxicity against CHO cells by MTT assay; type: cell-based; settings: Cricetulus griseus
Outline: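 CHO cells, MTT colorimetric growth read-out. Compound from a 2 mg/mL stock, tested from 100 μg/mL in 10-fold serial dilutions in complete medium (5 concentrations, lowest 0.01 μg/mL). Emetine reference. IC50 from nonlinear dose–response fitting; mean ± SEM, n = 3.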

Plasmodium berghei [7] = assay: Antimalarial activity against Plasmodium berghei infected in NMRI mouse assessed as reduction of parasitemia level at 30 mg/kg, po administered on day 0, 1, 2 and 3 after postinfection (reference value: 0.38%); type: functional; design: scale not given: the % may be the effect or the level left
Plasmodium berghei [8] = assay: Antimalarial activity against Plasmodium berghei infected in NMRI mouse assessed as parasitized red blood cells level at 30 mg/kg, po administered on day 0, 1, 2 and 3 after postinfection measured on day 4 (reference value: 78%); type: functional
Plasmodium berghei [9] = assay: Antimalarial activity against Plasmodium berghei infected in NMRI mouse assessed as parasitized red blood cells level at 100 mg/kg, po administered on day 0, 1, 2 and 3 after postinfection measured on day 4 (reference value: 78%); type: functional
Plasmodium berghei [10] = assay: Antimalarial activity against Plasmodium berghei infected in NMRI mouse assessed as host survival time at 100 mg/kg, po administered on day 0, 1, 2 and 3 after postinfection (reference value: 4 days); type: functional
Outline: (§3)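 P. berghei in female NMRI mice (modified Peters 4-day test): 0.2 mL of donor blood diluted to 10^8 parasitized erythrocytes/mL given i.v. Oral dosing starts 4 h postinfection, with further daily doses at 24, 48 and 72 h by regimen. Groups of 3 treated and 5 untreated mice. Survival followed to day 30, and survivors are checked for parasitemia.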

[11] = molecular target: T1, Chloroquine resistance transporter (Plasmodium falciparum, UniProt Q9N623); assay: Inhibition of chloroquine-resistant Plasmodium falciparum Dd2 chloroquine resistance transporter expressed in xenopus laevis oocytes assessed as inhibition of [3H]chloroquine uptake after 1 to 2 hrs; type: cell-based, Oocyte
T1 sequence (Q9N623 whole entry): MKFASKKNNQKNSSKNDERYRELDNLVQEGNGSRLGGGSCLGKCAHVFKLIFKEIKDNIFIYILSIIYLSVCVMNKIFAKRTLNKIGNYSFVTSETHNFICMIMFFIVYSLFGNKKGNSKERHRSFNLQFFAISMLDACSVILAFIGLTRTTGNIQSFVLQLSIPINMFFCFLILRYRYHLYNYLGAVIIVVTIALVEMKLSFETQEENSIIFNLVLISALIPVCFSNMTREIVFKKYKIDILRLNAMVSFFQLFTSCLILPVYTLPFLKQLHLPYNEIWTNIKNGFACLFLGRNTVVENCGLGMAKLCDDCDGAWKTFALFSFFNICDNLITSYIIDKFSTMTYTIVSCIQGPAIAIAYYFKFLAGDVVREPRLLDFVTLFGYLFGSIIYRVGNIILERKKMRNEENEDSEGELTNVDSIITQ

Plasmodium berghei [12] = assay: Antimalarial activity against Plasmodium berghei infected in NMRI mouse assessed as reduction of parasitemia level at 100 mg/kg, po administered on day 0, 1, 2 and 3 after postinfection (reference value: 0.12%); type: functional; design: scale not given: the % may be the effect or the level left
Plasmodium berghei [13] = assay: Antimalarial activity against Plasmodium berghei infected in NMRI mouse assessed as host survival time at 30 mg/kg, po administered on day 0, 1, 2 and 3 after postinfection (reference value: 4 days); type: functional; outline: as §3
[14] = Selectivity index, ratio of IC50 for CHO cells to IC50 for chloroquine-sensitive Plasmodium falciparum D10; type: toxicity, cell-based; settings: hamster, read-out: Ratio IC50
Outline: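 The D10 value came from parasite lactate dehydrogenase read-out on erythrocytic cultures, 10 two-fold dilutions from 100 ng/mL, with nonlinear dose–response fitting.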

Plasmodium berghei [15] = assay: Antimalarial activity against Plasmodium berghei infected in NMRI mouse assessed as host survival time at 100 mg/kg, po administered on day 0, 1 and 2 after postinfection (reference value: 4 days); type: functional; outline: as §3
Plasmodium berghei [16] = assay: Antimalarial activity against Plasmodium berghei infected in NMRI mouse assessed as parasitized red blood cells level at 30 mg/kg, po administered on day 0, 1 and 2 after postinfection measured on day 4 (reference value: 78%); type: functional
Plasmodium berghei [17] = assay: Antimalarial activity against Plasmodium berghei infected in NMRI mouse assessed as host survival time at 30 mg/kg, po administered on day 0, 1 and 2 after postinfection (reference value: 4 days); type: functional; outline: as §3
Plasmodium berghei [18] = assay: Antimalarial activity against Plasmodium berghei infected in NMRI mouse assessed as reduction of parasitemia level at 100 mg/kg, po administered on day 0, 1 and 2 after postinfection (reference value: 0.11%); type: functional; design: scale not given: the % may be the effect or the level left
Plasmodium berghei [19] = assay: Antimalarial activity against Plasmodium berghei infected in NMRI mouse assessed as parasitized red blood cells level at 100 mg/kg, po administered on day 0, 1 and 2 after postinfection measured on day 4 (reference value: 78%); type: functional
Plasmodium berghei [20] = assay: Antimalarial activity against Plasmodium berghei infected in NMRI mouse assessed as reduction of parasitemia level at 30 mg/kg, po administered on day 0, 1 and 2 after postinfection (reference value: 0.13%); type: functional; design: scale not given: the % may be the effect or the level left
[21] = molecular target: T2, Chloroquine resistance transporter (Plasmodium falciparum) (UniProt Q9N623); assay: Inhibition of chloroquine-sensitive Plasmodium falciparum D10 chloroquine resistance transporter expressed in xenopus laevis oocytes assessed as inhibition of [3H]chloroquine uptake after 1 to 2 hrs; type: cell-based; settings: Oocyte
T2 sequence (whole entry): T1 sequence (Q9N623 whole entry)

Plasmodium falciparum [22] = assay: Antimalarial activity against erythrocyte stages of chloroquine-resistant Plasmodium falciparum Dd2 infected in human erythrocytes by lactate dehydrogenase assay; type: functional, organism-based; outline: as §1
Plasmodium falciparum [23] = assay: Antimalarial activity against erythrocyte stages of chloroquine-resistant Plasmodium falciparum RSA11 infected in human erythrocytes by lactate dehydrogenase assay; type: functional, organism-based; outline: as §1
Plasmodium falciparum [24] = assay: Antimalarial activity against erythrocyte stages of chloroquine-resistant Plasmodium falciparum W2 infected in human erythrocytes by lactate dehydrogenase assay; type: functional, organism-based; outline: as §1
Plasmodium falciparum [25] = assay: Resistance index, ratio of IC50 for chloroquine-resistant Plasmodium falciparum RSA11 to IC50 for chloroquine-sensitive Plasmodium falciparum D10; type: functional; outline: as §2
Plasmodium berghei [26] = assay: Antimalarial activity against Plasmodium berghei infected in NMRI mouse assessed as host survival time at 100 mg/kg, po administered as a single dose 4 hrs post infection (reference value: 4 days)
Plasmodium berghei [27] = assay: Antimalarial activity against Plasmodium berghei infected in NMRI mouse assessed as reduction of parasitemia level at 30 mg/kg, po administered as single dose 4 hrs post infection (reference value: 2.76%); design: scale not given: the % may be the effect or the level left
Plasmodium falciparum [28] = assay: Resistance index, ratio of IC50 for chloroquine-resistant Plasmodium falciparum W2 to IC50 for chloroquine-sensitive Plasmodium falciparum D10; type: functional; outline: as §2
Plasmodium berghei [29] = assay: Antimalarial activity against Plasmodium berghei infected in NMRI mouse assessed as reduction of parasitemia level at 100 mg/kg, po administered as single dose 4 hrs post infection (reference value: 0.16%); design: scale not given: the % may be the effect or the level left
Plasmodium berghei [30] = assay: Antimalarial activity against Plasmodium berghei infected in NMRI mouse assessed as host survival time at 30 mg/kg, po administered as a single dose 4 hrs post infection (reference value: 4 days)
Plasmodium berghei [31] = assay: Antimalarial activity against Plasmodium berghei infected in NMRI mouse assessed as parasitized red blood cells level at 100 mg/kg, po administered as single dose 4 hrs post infection measured on day 4 (reference value: 78%)
Plasmodium berghei [32] = assay: Antimalarial activity against Plasmodium berghei infected in NMRI mouse assessed as parasitized red blood cells level at 30 mg/kg, po administered as single dose 4 hrs post infection measured on day 4 (reference value: 78%)
Plasmodium falciparum [33] = assay: Resistance index, ratio of IC50 for chloroquine-resistant Plasmodium falciparum Dd2 to IC50 for chloroquine-sensitive Plasmodium falciparum D10; type: functional; outline: as §2

Structure (SMILES) | pKa [1] | IC50 (Plasmodium falciparum [2]) | IC50 [3] [equivalents] | pKa [4] | Ratio IC50 (Plasmodium falciparum [5]) | IC50 (Plasmodium falciparum [6]) | other results
CN(Cc1ccc(Cl)cc1)Cc1ccccc1CNc1ccnc2cc(Cl)ccc12 | 9.6 | 1130 nM | 1.4 | 7.44 | – | – | –
CN(Cc1ccc(N(C)C)cc1)Cc1ccccc1CNc1ccnc2cc(Cl)ccc12 | 9.71 | 149 nM | 0.48 | 7.4 | 0.8 | 178 nM | –
CC[C@H]1CN2CCc3cc(OC)c(OC)cc3[C@@H]2C[C@@H]1C[C@H]1NCCc2cc(OC)c(OC)cc21 [EMETINE] | – | – | – | – | – | – | IC50 (CHO): 80 nM
COc1ccc(CN(C)Cc2cccc(CNc3ccnc4cc(Cl)ccc34)c2)cc1 | 9.67 | 120 nM | 0.52 | 7.38 | 1.3 | 91 nM | –
CN(Cc1ccc(N(C)C)cc1)Cc1cccc(CNc2ccnc3cc(Cl)ccc23)c1 | 9.67 | 281 nM | 0.5 | 7.36 | – | > 0.1 µg/mL | –
CN(Cc1ccccc1)Cc1ccccc1CNc1ccnc2cc(Cl)ccc12 | 9.85 | 122 nM | 1.1 | 7.57 | 0.9 | 140 nM | Activity (Plasmodium berghei [7]): 99.6%; Activity (Plasmodium berghei [8]): 0.3%; Activity (Plasmodium berghei [9]): 0.09%; Time (Plasmodium berghei [10]): 30 days; IC50 [11]: 58000 nM; Activity (Plasmodium berghei [12]): 99.9%; Time (Plasmodium berghei [13]): 20.7 days
CN(Cc1ccc(CNc2ccnc3cc(Cl)ccc23)cc1)Cc1ccc(N(C)C)cc1 | 9.66 | 36 nM | 0.4 | 7.33 | 0.8 | 47 nM | selectivity ratio [14]: > 4790; IC50 (CHO): > 225000 nM
CN(Cc1ccccc1)Cc1cccc(CNc2ccnc3cc(Cl)ccc23)c1 | 9.77 | 43 nM | 0.69 | 7.63 | 1 | 41 nM | selectivity ratio [14]: 1270; Time (Plasmodium berghei [15]): 30 days; IC50 (CHO): 70000 nM; IC50 [11]: 36000 nM; Activity (Plasmodium berghei [16]): 0.1%; Time (Plasmodium berghei [17]): 16.7 days; Activity (Plasmodium berghei [18]): 99.9%; Activity (Plasmodium berghei [19]): 0.09%; Activity (Plasmodium berghei [20]): 99.9%
COc1ccc(CN(C)Cc2ccccc2CNc2ccnc3cc(Cl)ccc23)cc1 | 9.85 | 134 nM | 0.46 | 7.47 | 0.8 | 175 nM | –
CCN(CC)CCCC(C)Nc1ccnc2cc(Cl)ccc12 (stereo not given) [CHLOROQUINE] | – | – | 1.9 | – | – | – | inhibition [21]: Active
CN(Cc1ccc(Cl)cc1)Cc1ccc(CNc2ccnc3cc(Cl)ccc23)cc1 | 9.74 | > 10 µg/mL | 0.34 | 7.44 | – | > 0.1 µg/mL | –
COc1ccc(CN(C)Cc2ccc(CNc3ccnc4cc(Cl)ccc34)cc2)cc1 | 9.7 | 88 nM | 1.44 | 7.44 | 0.7 | 130 nM | –
CN(Cc1ccccc1)Cc1ccc(CNc2ccnc3cc(Cl)ccc23)cc1 | 9.9 | 25 nM | 0.32 | 7.56 | 0.9 | 22 nM | IC50 (Plasmodium falciparum [22]): 26 nM; IC50 (Plasmodium falciparum [23]): 38 nM; IC50 (Plasmodium falciparum [24]): 23 nM; Ratio IC50 (Plasmodium falciparum [25]): 1.7; Time (Plasmodium berghei [26]): 10 days; Activity (Plasmodium berghei [27]): 97%; selectivity ratio [14]: > 9220; Ratio IC50 (Plasmodium falciparum [28]): 1; Activity (Plasmodium berghei [29]): 99.8%; IC50 (CHO): > 249000 nM; IC50 [11]: 69000 nM; Time (Plasmodium berghei [30]): 6.7 days; Activity (Plasmodium berghei [31]): 0.12%; inhibition [21]: Active; Activity (Plasmodium berghei [32]): 2.16%; Ratio IC50 (Plasmodium falciparum [33]): 1.2
CN(Cc1ccc(Cl)cc1)Cc1cccc(CNc2ccnc3cc(Cl)ccc23)c1 | 9.89 | 85 nM | 0.66 | 7.55 | 0.6 | 138 nM | –
